The source made the active and inactive calls. The rule behind the calls is not given here.
Legend:
Heat shock protein HSP90 [1] = biological target: T1, Heat shock protein HSP90 (Homo sapiens, UniProt P07900+P08238); experiment: Binding affinity to recombinant human N-terminal truncated HSP90 (9 to 236 residues) expressed in Escherichia coli BL21 (DE3) assessed as on rate constant by biolayer interferometry assay
HCT-116 [2] = experiment: Antiproliferative activity against human HCT-116 cells assessed as reduction in cell viability incubated for 72 hrs by MTT assay; type: functional, cell-based
Outline: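 HCT116 cells in RPMI 1640 with 10% FBS, 37 °C, 5% CO2. Seeded at 3000–5000 cells/well and left 24 h, then exposed to serial compound dilutions for 72 h. Proliferation read by MTT kit using the standard protocol.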

Heat shock protein HSP90 [3] = biological target: T1, Heat shock protein HSP90; experiment: Binding affinity to recombinant human N-terminal truncated HSP90 (9 to 236 residues) expressed in Escherichia coli BL21 (DE3) assessed as off rate constant by biolayer interferometry assay
Heat shock protein HSP90 [4] = biological target: T1, Heat shock protein HSP90; experiment: Binding affinity to recombinant human N-terminal truncated HSP90 (9 to 236 residues) expressed in Escherichia coli BL21 (DE3) assessed as dissociation rate constant by biolayer interferometry assay
Mus musculus [5] = experiment: In vivo inhibition of HSP90/[…] interaction in BALB/c mouse xenografted with human HCT-116 cells assessed as reduction in CDK4 level at 20 mg/kg, po administered for 37 days and measured on day 37 by […] immunohistochemistry analysis; type: functional, organism-based; conditions: time 37.0 day
HCT-116 [6] = experiment: Antitumor activity against human HCT-116 cells xenografted in BALB/c mouse assessed as reduction in tumor volume at 20 mg/kg, po administered for 37 days and measured on day 37; type: functional, organism-based; conditions: time 37.0 day
Outline: (§1)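 HCT116 cells (1×10^7) mixed 3:1 with Matrigel and injected into the flank of 6-week-old BALB/c nude mice, randomized into groups. Dosing started at mean tumor volume 125 mm³: daily oral doses of 10 or 20 mg/kg in 0.9% saline with 5% DMSO, for 37 days. Tumor volume measured daily by calipers as length×width²/2; body weight recorded every 1–4 days. n = 6, mean ± SD.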

[7] = Toxicity in BALB/c mouse xenografted with human HCT-116 cells assessed as effect on body weight at 20 mg/kg, po administered and observed for 37 days; type: organism-based; conditions: in vivo, 888 h, time 37 day; outline: as §1
HCT-116 [8] = experiment: Antitumor activity against human HCT-116 cells xenografted in BALB/c mouse assessed as reduction in tumor at 10 to 20 mg/kg, po administered for 37 days and measured on day 37 by H and E staining based immunohistochemistry analysis; type: functional, organism-based; conditions: dose 10-20 mg/kg, time 37.0 day
HCT-116 [9] = experiment: Inhibition of HSP90/CDC37 interaction in human HCT-116 cells assessed as upregulation of p21/p27 at 1 to 10 uM incubated for 12 hrs by Western blot analysis; conditions: dose 1-10 µM
HCT-116 [10] = experiment: Inhibition of HSP90/CDC37 interaction in human HCT-116 cells assessed as reduction in CDK4 expression at 1 to 10 uM incubated for 12 hrs by immunoprecipitation based Western blot analysis; type: cell-based; conditions: dose 1-10 µM
Outline: (§2)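 HCT116 cells at ~90% confluence given compound (0, 1, 5, 10 μM) or DMSO for 12 h. Lysed 1 h on ice in RIPA buffer (50 mM Tris, 150 mM NaCl, 1% NP-40, protease inhibitors, pH 7.4), then spun 15 min at 4 °C. HSP90 immunoprecipitated with protein A/G magnetic beads over 3 h. Beads washed five times; blots probed for HSP90, CDC37 and CDK4.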

HCT-116 [11] = experiment: Inhibition of HSP90/CDC37 interaction in human HCT-116 cells for 12 hrs by immunoprecipitation based Western blot analysis; type: cell-based; conditions: dose 1-10 µM; outline: as §2
HCT-116 [12] = experiment: Inhibition of HSP90/CDC37 interaction in human HCT-116 cells assessed as downregulation of Cyclin D1 at 1 to 10 uM incubated for 12 hrs by Western blot analysis; conditions: dose 1-10 µM
HCT-116 [13] = experiment: Induction of cell cycle arrest in human HCT-116 cells assessed as increase in accumulation at G0/G1 phase at 1 to 10 uM incubated for 24 hrs by propidium iodide staining based flow cytometric analysis; type: functional; conditions: dose 1-10 µM
Outline: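 HCT116 cells exposed to 0, 1, 5 and 10 μM compound for 24 h. Fixed in 75% ethanol overnight at 4 °C, treated with RNase I (50 μg/mL) in PBS for 30 min at 37 °C, then stained with propidium iodide (50 μg/mL) for 15 min. Cell-cycle phases measured by flow cytometry.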

HCT-116 [14] = experiment: Inhibition of HSP90/CDC37 interaction in human HCT-116 cells assessed as downregulation of CDK6 incubated for 12 hrs by Western blot analysis; type: cell-based; conditions: dose 1-10 µM
Outline: (§3)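 HCT116 cells treated with 0, 1, 5 and 10 μM compound for 12 h. Whole-cell levels of HSP90, HSP70, CDC37, CDK4, CDK6, cyclin D1, p21 and p27 measured by Western blot, with β-actin as loading control. Three independent experiments.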

Heat shock protein HSP90 [15] = biological target: T1, Heat shock protein HSP90; experiment: Binding affinity to HSP90 in human HCT-116 cells assessed as increase in thermal stability at 5 uM incubated for 12 hrs at 35 to 65 degC by […]; type: cell-based
Outline: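 HCT116 cells at ~90% confluence treated with 5 μM compound or DMSO for 12 h, then washed and resuspended in PBS. Aliquots heated 3 min across 35–65 °C, freeze-thawed three times in liquid nitrogen and centrifuged. Soluble HSP90 and CDC37 detected by Western blot. Three independent experiments.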

HCT-116 [16] = experiment: Inhibition of HSP90/CDC37 interaction in human HCT-116 cells assessed as downregulation of CDK4 incubated for 12 hrs by Western blot analysis; type: cell-based; conditions: dose 1-10 µM; outline: as §3
HCT-116 [17] = experiment: Antitumor activity against human HCT-116 cells xenografted in BALB/c mouse assessed as reduction in tumor volume administered orally for 37 days and measured on day 37; type: functional; conditions: dose 10-20 mg/kg, time 37.0 day; outline: as §1
[18] = Toxicity in BALB/c mouse xenografted with human HCT-116 cells assessed as effect on body weight at 10 to 20 mg/kg, po administered and observed for 37 days; type: organism-based; conditions: in vivo, 888 h, dose 10-20 mg/kg, time 37 day; outline: as §1
Mus musculus [19] = experiment: In vivo inhibition of HSP90/[…] interaction in BALB/c mouse xenografted with human HCT-116 cells assessed as reduction in CDK4 level administered orally for 37 days and measured on day 37 by […] immunohistochemistry analysis; type: functional, organism-based; conditions: dose 10-20 mg/kg, time 37.0 day
HCT-116 [20] = experiment: Inhibition of HSP90/CDC37 interaction in human HCT-116 cells assessed as downregulation of HSP70 at 1 to 10 uM incubated for 12 hrs by Western blot analysis; conditions: dose 1-10 µM
Heat shock protein HSP90 [21] = biological target: T1, Heat shock protein HSP90; experiment: Inhibition of HSP90 (unknown origin) at 100 uM measured after 1.5 hrs in presence of ATP by spectrophotometry relative to control; type: protein assay
[22] = Homo sapiens, HCT-116, 72 h, read-out: IC50

SMILES	K (Heat shock protein HSP90 [1])	IC50 (HCT-116 [2]; [22]) [µM]	K (Heat shock protein HSP90 [3])	Kd (Heat shock protein HSP90 [4])	also measured
Cc1ccc(S(=O)(=O)Nc2ccc(Nc3ccnc(N4CCNCC4)n3)cc2)cc1	inactive	> 20	inactive	–	–
O=S(=O)(Nc1ccc(Nc2ccnc(N3CCNCC3)n2)cc1)c1ccc(OCc2ccccc2)cc1	inactive	7.05	inactive	–	–
O=S(=O)(Nc1ccc(Nc2ccnc(N3CCNCC3)n2)cc1)c1ccc(Oc2ccccc2)cc1	inactive	> 20	inactive	–	–
CCc1ccc(S(=O)(=O)Nc2ccc(Nc3ccnc(N4CCNCC4)n3)cc2)cc1	inactive	> 20	inactive	–	–
CC(C)c1cc(C(C)C)c(S(=O)(=O)Nc2ccc(Nc3ccnc(N4CCNCC4)n3)cc2)c(C(C)C)c1	inactive	> 20	inactive	–	–
CCCc1ccc(S(=O)(=O)Nc2ccc(Nc3ccnc(N4CCNCC4)n3)cc2)cc1.Cl	3.17 10^3(1/Ms)	19.3	0.0366 s⁻¹	11.5 µM	–
Cl.O=S(=O)(Nc1ccc(Nc2ccnc(N3CCNCC3)n2)cc1)c1ccc2c(c1)CCO2	3.02 10^3(1/Ms)	5.82	0.0321 s⁻¹	10.6 µM	–
O=S(=O)(Nc1ccc(Nc2ccnc(N3CCNCC3)n2)cc1)c1ccc(Cl)cc1	inactive	11.1	inactive	–	–
O=S(=O)(Nc1ccc(Nc2ccnc(N3CCNCC3)n2)cc1)c1ccc(F)cc1	inactive	> 20	inactive	–	–
O=S(=O)(Nc1ccc(Nc2ccnc(N3CCNCC3)n2)cc1)c1ccc(Br)cc1	inactive	1.35	inactive	–	–
CC(C)c1ccc(S(=O)(=O)Nc2ccc(Nc3ccnc(N4CCNCC4)n3)cc2)cc1.Cl	–	> 20	–	> 100 µM	–
Cc1cc(C)c(S(=O)(=O)N(CC(=O)O)c2ccc(Nc3ccnc(N4CCNCC4)n3)cc2)c(C)c1	–	–	–	–	inhibition (Mus musculus [5]): Active; Activity (HCT-116 [6]): Active; Activity [7]: Non-Toxic
O=S(=O)(Nc1ccc(Nc2ccnc(N3CCNCC3)n2)cc1)c1cccs1	inactive	> 20	inactive	–	–
Cl.Cn1cnc(S(=O)(=O)Nc2ccc(Nc3ccnc(N4CCNCC4)n3)cc2)c1	inactive	–	inactive	–	IC50 (HCT-116 [2]; hct-116): Not Active
CCCCCc1ccc(S(=O)(=O)Nc2ccc(Nc3ccnc(N4CCNCC4)n3)cc2)cc1.Cl	–	16.7	–	> 100 µM	–
Cl.O=S(=O)(Nc1ccc(Nc2ccnc(N3CCNCC3)n2)cc1)c1ccc2c(c1)CCC2	3.54 10^4/Ms	13.4	0.337 s⁻¹	9.52 µM	–
O=S(=O)(Nc1ccc(Nc2ccnc(N3CCNCC3)n2)cc1)c1ccc(OC(F)(F)F)cc1	inactive	> 20	inactive	–	–
CCOC(=O)c1ccc(S(=O)(=O)Nc2ccc(Nc3ccnc(N4CCNCC4)n3)cc2)cc1.Cl	3.55 10^4/Ms	16.4	0.182 s⁻¹	5.13 µM	–
CCCCc1ccc(S(=O)(=O)Nc2ccc(Nc3ccnc(N4CCNCC4)n3)cc2)cc1.Cl	1.04 10^4/Ms	7.5	0.121 s⁻¹	11.6 µM	–
Cl.O=S(=O)(Nc1ccc(Nc2ccnc(N3CCNCC3)n2)cc1)c1ccc(-c2ccccc2)cc1	6.1 10^3(1/Ms)	13.7	0.112 s⁻¹	18.4 µM	–
Cc1c(C)c(S(=O)(=O)Nc2ccc(Nc3ccnc(N4CCNCC4)n3)cc2)c(C)c2c1OC(C)(C)C2.Cl	2.03 10^4/Ms	6.34	0.112 s⁻¹	5.52 µM	Activity (HCT-116 [8]): Active; inhibition (HCT-116 [9]): Active; inhibition (HCT-116 [10]): Active; inhibition (HCT-116 [11]): Dose-dependent effect; inhibition (HCT-116 [12]): Active; Activity (HCT-116 [13]): Active; inhibition (HCT-116 [14]): Dose-dependent effect; Activity (Heat shock protein HSP90 [15]): Active; inhibition (HCT-116 [16]): Dose-dependent effect; Activity (HCT-116 [17]): Dose-dependent effect; Activity [18]: Non-Toxic; inhibition (Mus musculus [19]): Dose-dependent effect; inhibition (HCT-116 [20]): inactive
COc1cc(S(=O)(=O)Nc2ccc(Nc3ccnc(N4CCNCC4)n3)cc2)c(C)cc1C.Cl	–	> 50	–	>= 20 uM	inhibition (Heat shock protein HSP90 [21]): 56%
N#Cc1ccc(S(=O)(=O)Nc2ccc(Nc3ccnc(N4CCNCC4)n3)cc2)cc1	inactive	> 20	inactive	–	–

From ChEMBL document CHEMBL4732076, “Design, synthesis and bioevaluation of inhibitors targeting HSP90-CDC37 protein-protein interaction based on a hydrophobic core” (Eur J Med Chem, 2021)
